Assay outcomes deposited in PubChem by several laboratories.
This is one part of a sample in which hits are shown more often than they occur.
T cell HTS: modulators of CD8 T cell-vesicle binding, primary screen, mouse 2C CD8+ T cells, flow cytometry | response (vesicle binding), % at 7 µM | 2C CD8+ T cell-vesicle binding; hits give low values | AID 2052, 2009 | actives 0.068% (n = 330,000);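 active = response, share of CD8 T cells binding vesicles, and their 90th percentile fluorescence all below set limits, cut at about 80% in these data, passing the limit was not always enough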;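 also: values below 100% mean blocked vesicle binding to the CD8+ T cells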
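Material: murine 2C transgenic CD8+ T lymphocytes / Also added: QL9-peptide-loaded Drosophila micro-vesicles bearing Ld, ICAM-1 and B7-1 / Schedule: binding step 1.5 h, 37 °C, antibody labelling 20 min, ice / Signal: flow cytometry, PE anti-B7-1 (FL2) versus Alexa647 anti-CD8 (FL8), PFA-fixed / Evaluation: percent CD8+ FL2 mean versus row control / Benchmarks: naked versus QL9-loaded vesicles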
N-glyco inh: increase of ERlucT glycosylation luciferase signal, primary screen, N-linked glycosylation inhibitor project, D54 ERlucT cells, luminescence, set 2; D54 ERlucT glycosylation luciferase reporter, 24 h; percent of 100 nM tunicamycin response; reporter increase, % at 12.5 µM; actives 0.23% (n = 360,000);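 active = mean luciferase reporter signal, scaled so untreated is 0 and the glycosylation-blocking control 100, at or above a set limit in every replicate; inconclusive = mean reaches the limit but not every replicate does; inactive = mean below the limit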;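 also: luciferase carries N-glycosylation sites so blocking glycosylation raises the light; 0% = median of neutral control wells and 100% = median of 100 nM tunicamycin wells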
ALR H2O2 inh: inhibitors of human ALR sulfhydryl oxidase, primary screen, biochemical, H2O2 detection, HRP-luminol luminescence, single point | purified ALR, DTT oxidation | inhibition, % (test concentration not listed) | actives 3.8% (n = 290,000);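 active = mean replicate inhibition above about 79%, with every replicate also reaching it, limit read from the data; inconclusive = only one of the two criteria met; inactive = mean below limit and not every replicate reaching it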
Target sequence (P55789 whole entry, looked up): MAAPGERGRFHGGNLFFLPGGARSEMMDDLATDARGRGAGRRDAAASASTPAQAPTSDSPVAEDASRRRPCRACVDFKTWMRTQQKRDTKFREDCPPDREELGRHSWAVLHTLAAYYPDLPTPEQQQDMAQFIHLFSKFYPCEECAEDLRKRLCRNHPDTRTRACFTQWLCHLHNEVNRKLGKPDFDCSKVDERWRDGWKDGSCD
An asterisk follows results filed as active; i = inactive; ? = inconclusive; / = no result shown.

SMILES	T cell HTS	N-glyco inh	ALR H2O2 inh
COc1cc(NC(C)CCCN)c2ncccc2c1 (configuration not stated)	499	3	25
Cc1cccc(C(=O)NC(=S)NNC(=O)c2ccccc2Cl)c1	269	7	98*
O=C(CSc1nnc(-c2ccco2)c(-c2ccco2)n1)c1ccccc1	147	2	99*
Cc1ccc([N+](=O)[O-])cc1N=Nc1c(C)[nH]n(C(N)=S)c1=O	174	0	98*
Cc1ccc2c(c1)[C@H]1OCC[C@H]1[C@@H](c1ccncc1)N2	89	1	/
COc1ccc(OC)c(NC(=O)CS(=O)(=O)Cc2nc(-c3ccccc3C)oc2C)c1	412	0	-2
Cc1ccccc1NCCC(=O)Nc1ccc(F)cc1	463	0	99*
COc1cc(/C=N/Nc2ccc(C(F)(F)F)cn2)ccc1O	510	2	99*
CCN(CC)CCn1c2c(c(SCC(=O)Nc3cc(C)cc(C)c3)nc1=O)CCC2	272	-3	3
COCCCn1c(=O)c2sccc2n(Cc2ccc(C)cc2)c1=O	326	-1	-2
CCCCNc1ccc(C(CC(N)=O)NC(=O)Cc2ccc(Br)cc2)cc1[N+](=O)[O-] (configuration not stated)	454	?	4
Cc1c(Cl)c(-c2n[nH]c(=S)n2-c2ccc(F)cc2)nn1C	380	1	91*
Cc1ccc(N2CCN(C(=O)CNS(=O)(=O)c3ccc(Br)s3)CC2C)cc1 (configuration not stated)	53	-2	98*
COc1ccc2c(c1)c(C(=O)N/N=C/c1ccc(O)c(O)c1)c(C)n2C	117	-6	100*
Cc1ccc(S(=O)(=O)[N-]c2nc3ccccc3nc2-n2cc[n+](Cc3ccccc3)c2)cc1	173	43*	-24
NC(=O)CC(NSc1ccccc1[N+](=O)[O-])C(=O)O (configuration not stated)	236	1	-3
CCOC(=O)CSc1nc2cc(C(=O)N3CCC(C(N)=O)CC3)ccc2c(=O)n1C1CCCCC1	228	-1	97*
COc1cccc([C@@H]2CC=C(C(=O)O)CN2S(=O)(=O)c2ccc(C)cc2)c1	565	1	-2
COCCNC(=O)C1CCCN(C(=O)c2cc(C)n(C(C)(C)C)n2)CC1 (configuration not stated)	/	0	/
Nc1nc(OCC2CCCCC2)c2[nH]cnc2n1	284	5	97*
O=[N+]([O-])c1cccc(COc2ccccc2CN2CCCC2)c1	/	2	/
O=C(CCSc1ccc(Cl)cc1)N1CCCCCC1	311	-4	-1
O=C(CSc1nccn(-c2ccc(F)c(F)c2)c1=O)NC1CCCC1	/	-1	/
CC12CCC(C(=O)NNC(=O)c3ccccc3)(OC1=O)C2(C)C (configuration not stated)	213	2	-2
Cc1cc(C)n(CCc2nc(-c3ccc(F)cc3)cs2)n1	211	1	4
SMILES	T cell HTS	N-glyco inh	ALR H2O2 inh
O=C1CSC(c2ccccn2)N1c1ccc2ccccc2c1 (configuration not stated)	i	-4	68
C[C@H](NC(=O)c1ncn2c1C(=O)NC[C@@H]2C)c1ccccc1	/	-1	/
COc1cccc(C(C)NC(=O)c2ccncc2)c1 (configuration not stated)	260	1	-1
CC(=O)NCCc1c[nH]c2ccc(O)cc12	/	3	66
N#CC(C#N)=Cc1cc2ccccc2nc1N1CCOCC1	272	7	95*
O=C(Nc1cccc(/C=C/c2ccccn2)c1)c1ccc(-n2cncn2)cc1	298	-5	0
CCOC(=O)CC(=O)CSCC(=O)Nc1ccc(C)cc1	328	3	100*
O=C(COC(=O)Cc1ccccc1[N+](=O)[O-])NCc1ccc(F)cc1	170	1	-7
O=c1c2ccccc2c(C=Nc2cccc(S(=O)(=O)NCc3ccco3)c2)c(O)n1-c1ccc(Cl)cn1	378	1	-14
COc1cc(C#N)ccc1OCC(=O)Nc1cccc(S(=O)(=O)N(C)c2ccccc2)c1	/	-1	/
CC(=O)c1ccc(N(C(=O)CNC(=O)c2ccco2)C(C(=O)NC2CCCC2)c2ccncc2)cc1 (configuration not stated)	216	1	/
NC(=O)CSc1nnc(CNc2ccc(F)cc2)n1CC1CCCO1 (configuration not stated)	767	0	/
Cc1ccc(NC(=O)C2CCCN2C(=O)OCc2ccccc2)cc1F (configuration not stated)	333	-2	-5
Cc1ccc(-c2nc3c(c(=O)c4ccccc4n3C)c(=O)n2-c2ccccc2)cc1	301	4	-5
CN(C)c1ccc2c3c(ccc(N(C)C)c13)C(=O)OC2	241	2	80*
Cc1ccc([N+](=O)[O-])cc1N=Nc1c(-c2ccc([N+](=O)[O-])cc2)[nH]n(C(N)=S)c1=O	/	-10	/
CCCOc1cccc(C2C(C(=O)c3ccco3)=C(O)C(=O)N2c2nnc(C)s2)c1 (configuration not stated)	248	2	6
Nc1ccc(NC(=O)c2ccco2)c(Cl)c1	87	1	99*
O=C(Nc1ccc2c(c1)OCO2)c1cc(C2CCCCN2C(=O)CCCc2ccccc2)on1 (configuration not stated)	/	-5	/
CC(C)c1ccccc1-n1c(SCc2cc(=O)oc3ccc4ccccc4c23)nnc1-c1cccnc1	129	0	-9
CCC(C(=O)Nc1ccccc1N1CCCC1)c1ccccc1 (configuration not stated)	296	6	98*
Cc1cc(C(=O)CSc2nnnn2-c2ccccc2)c(C)n1CCc1ccccc1	570	0	-3
CCOC(=O)c1c(Cc2ccccc2)c[nH]c1C	374	-1	95*
O=C(COC(=O)Cc1n[nH]c(=O)c2ccccc12)Nc1ccc(Cl)cn1	311	1	-3
Cc1ccc(C)c(OC(=O)c2cncc(Br)c2)c1	0.0*	4	4
O=C(N[C@@H](c1ccccc1)[C@H](O)c1ccccc1)[C@@H]1CCCN1C(=O)OCc1ccccc1	/	-2	-2
O=c1oc(-c2cccnc2)nc2ccccc12	252	0	/
O=C(c1ccc(N2C(=O)C3CC=C(Cl)CC3C2=O)cc1)N1CCCCC1 (configuration not stated)	0.0*	0	-3
